In ChEMBL document CHEMBL1154160, “Synthesis, antiviral activity, and stability of nucleoside analogs containing tricyclic bases” (Eur J Med Chem, 2009):

Key:
Human alphaherpesvirus 1 = assay: Antiviral activity against HSV1 F in african green monkey Vero cells by plaque reduction assay; format: functional, organism-based; settings: Human alphaherpesvirus 1, strain F
Hepatitis C virus = assay: Antiviral activity against HCV in human Huh7 cells by RNA replicon assay; format: functional, organism-based, Hepacivirus hominis; settings: Huh-7
PBMC = assay: (§1) Cytotoxicity against human PBMC cells; format: cell-based; settings: pbmc
CCRF-CEM = assay: (§2) Cytotoxicity against human CEM cells; format: cell-based; settings: ccrf-cem
Vero = assay: (§3) Cytotoxicity against african green monkey Vero cells; format: cell-based; settings: chlorocebus sabaeus, vero
[1] = tested on: Human immunodeficiency virus; assay: Antiviral activity against HIV in human PBM cells; settings: Human immunodeficiency virus 1, PBMC
[2] = Stability in water assessed as half life; format: physicochemical; settings: buffer
Procedure, shortened: (§4)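 Analogs were diluted from a freshly made stock into water and into methanol, with one half held at room temperature and the other at 4°C. Samples were injected at intervals: every 15 min for 2 hr, then hourly, daily and weekly. LC-MS/MS used a C18 column at 30°C with a formate pH 3 (or water)/methanol gradient, ESI-positive SRM. Released guanine-analog was quantified against 10–1000 nM standard curves.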

[3] = Stability in methanol assessed as 3'-azido-3'-deoxyguanosine levels after 72 hrs; format: physicochemical; procedure, shortened: as §4
[4] = as §1; format: cell-based; settings: PBMC cells
[5] = as §2; format: cell-based, CCRF-CEM; settings: CEM (CCRF-CEM) cells
[6] = as §3; format: cell-based; settings: chlorocebus sabaeus, Vero cells

| SMILES | EC50 (Human alphaherpesvirus 1) [µM] | EC90 (Human alphaherpesvirus 1) [µM] | EC50 (Hepatitis C virus) [µM] | EC90 (Hepatitis C virus) [µM] | CC50 (PBMC) [µM] | CC50 (CCRF-CEM) [µM] | CC50 (Vero) [µM] | EC50 [1] [µM] | EC90 [1] [µM] | t1/2 [2] [min] | Activity [3] [%] | CC50 [4] [µM] | CC50 [5] [µM] | CC50 [6] [µM] |
| --- | --- | --- | --- | --- | --- | --- | --- | --- | --- | --- | --- | --- | --- | --- |
| COc1ccc(-c2cn3c(O)c4ncn(COCCO)c4nc3n2)cc1 | 12.2 | 23.7 | – | – | – | – | – | – | – | – | – | – | – | – |
| Nc1nc2c(ncn2[C@H]2CO[C@@H](CO)O2)c(=O)[nH]1 | – | – | > 10 | > 10 | > 100 | > 100 | > 100 | 0.51 | 2.4 | – | – | – | – | – |
| COc1ccc(-c2cn3c(=O)c4ncn([C@H]5C=C[C@@H](CO)C5)c4nc3[nH]2)cc1 | – | – | > 10 | > 10 | > 100 | > 100 | > 100 | 0.62 | 4.9 | – | – | – | – | – |
| [N-]=[N+]=Nc1ccc(-c2cn3c(=O)c4ncn([C@H]5CO[C@@H](CO)O5)c4nc3[nH]2)cc1 | – | – | > 10 | > 10 | > 100 | > 100 | > 100 | 2.6 | 11.4 | – | – | – | – | – |
| N#Cc1ccc(-c2cn3c(=O)c4ncn([C@H]5CO[C@@H](CO)O5)c4nc3[nH]2)cc1 | – | – | > 10 | > 10 | > 100 | > 100 | > 100 | 69.3 | > 100 | – | – | – | – | – |
| COc1ccc(-c2cn3c(=O)c4ncn([C@H]5C[C@H](N=[N+]=[N-])[C@@H](CO)O5)c4nc3[nH]2)cc1 | – | – | > 10 | > 10 | 56.7 | 13.5 | > 100 | 1.3 | 7 | – | – | – | – | – |
| CCN(CC)c1ccc(-c2cn3c(=O)c4ncn([C@H]5C[C@H](N=[N+]=[N-])[C@@H](CO)O5)c4nc3[nH]2)cc1 | – | – | > 10 | > 10 | > 100 | 14.1 | 72.8 | 0.04 | 0.34 | 25 | 1 | – | – | – |
| O=c1c2ncn([C@H]3C=C[C@@H](CO)C3)c2nc2[nH]c(-c3cccs3)cn12 | – | – | > 10 | > 10 | > 100 | > 100 | > 100 | 0.64 | 7.1 | – | – | – | – | – |
| CCc1cn2c(=O)c3ncn([C@H]4CO[C@@H](CO)O4)c3nc2[nH]1 | – | – | > 10 | > 10 | > 100 | > 100 | > 100 | 31.5 | > 100 | – | – | – | – | – |
| Cc1ccc(-c2cn3c(=O)c4ncn([C@H]5C=C[C@@H](CO)C5)c4nc3[nH]2)cc1 | – | – | > 10 | > 10 | > 100 | > 100 | > 100 | 5 | 30.1 | – | – | – | – | – |
| O=c1c2ncn([C@H]3CO[C@@H](CO)O3)c2nc2[nH]c(-c3cccs3)cn12 | – | – | > 10 | > 10 | > 100 | > 100 | > 100 | 3 | 16 | – | – | – | – | – |
| COc1cccc(-c2cn3c(=O)c4ncn([C@H]5CO[C@@H](CO)O5)c4nc3[nH]2)c1 | – | – | > 10 | > 10 | > 100 | > 100 | > 100 | 20.7 | 89.6 | – | – | – | – | – |
| O=c1c2ncn([C@H]3CO[C@@H](CO)O3)c2nc2[nH]c(-c3ccsc3)cn12 | – | – | > 10 | > 10 | > 100 | > 100 | > 100 | 0.91 | 6.6 | – | – | – | – | – |
| C[C@@]1(O)[C@H](O)[C@@H](CO)O[C@H]1n1cnc2c(=O)n3cc(-c4cccs4)[nH]c3nc21 | – | – | 6.9 | 25.6 | > 100 | > 100 | 44.3 | > 100 | > 100 | – | – | – | – | – |
| CCc1cn2c(=O)c3ncn([C@@H]4O[C@H](CO)[C@@H](O)[C@@]4(C)O)c3nc2[nH]1 | – | – | > 10 | > 10 | – | – | – | > 100 | > 100 | – | – | > 100 | > 100 | > 100 |
| CN(C)c1ccc(-c2cn3c(=O)c4ncn([C@H]5CO[C@@H](CO)O5)c4nc3[nH]2)cc1 | – | – | > 10 | > 10 | > 100 | > 100 | > 100 | 0.61 | 1.5 | – | – | – | – | – |
| COc1ccc(-c2cn3c(=O)c4ncn([C@@H]5O[C@H](CO)[C@@H](O)[C@@]5(C)O)c4nc3[nH]2)cc1 | – | – | ≥ 10 | > 10 | > 100 | > 100 | > 100 | > 100 | > 100 | – | – | – | – | – |
| CCN(CC)c1ccc(-c2cn3c(=O)c4ncn([C@H]5C=C[C@@H](CO)C5)c4nc3[nH]2)cc1 | – | – | > 10 | > 10 | > 100 | > 100 | > 100 | 0.13 | 0.65 | – | – | – | – | – |

| SMILES | EC50 (Human alphaherpesvirus 1) [µM] | EC90 (Human alphaherpesvirus 1) [µM] | EC50 (Hepatitis C virus) [µM] | EC90 (Hepatitis C virus) [µM] | CC50 (PBMC) [µM] | CC50 (CCRF-CEM) [µM] | CC50 (Vero) [µM] | EC50 [1] [µM] | EC90 [1] [µM] | t1/2 [2] [min] | Activity [3] [%] | CC50 [4] [µM] | CC50 [5] [µM] | CC50 [6] [µM] |
| --- | --- | --- | --- | --- | --- | --- | --- | --- | --- | --- | --- | --- | --- | --- |
| CN(C)c1ccc(-c2cn3c(=O)c4ncn([C@H]5C[C@H](N=[N+]=[N-])[C@@H](CO)O5)c4nc3[nH]2)cc1 | – | – | > 10 | > 10 | > 100 | 74.6 | > 100 | 0.14 | 0.54 | – | – | – | – | – |
| O=c1c2ncn([C@H]3C=C[C@@H](CO)C3)c2nc2[nH]c(-c3ccsc3)cn12 | – | – | > 10 | > 10 | > 100 | > 100 | > 100 | 2.6 | 15.5 | – | – | – | – | – |
| O=c1c2ncn([C@H]3CO[C@@H](CO)O3)c2nc2[nH]c(-c3ccc(F)cc3)cn12 | – | – | > 10 | > 10 | > 100 | > 100 | > 100 | 43.5 | > 100 | – | – | – | – | – |
| O=c1c2ncn([C@H]3C=C[C@@H](CO)C3)c2nc2[nH]c(-c3ccc(Br)cc3)cn12 | – | – | > 10 | > 10 | > 100 | > 100 | > 100 | 12.3 | 43.2 | – | – | – | – | – |
| CN(C)c1ccc(-c2cn3c(=O)c4ncn([C@H]5C=C[C@@H](CO)C5)c4nc3[nH]2)cc1 | – | – | > 10 | > 10 | 24 | > 100 | > 100 | 0.11 | 0.47 | – | – | – | – | – |
| Cc1ccc(-c2cn3c(=O)c4ncn([C@H]5CO[C@@H](CO)O5)c4nc3[nH]2)cc1 | – | – | > 10 | > 10 | > 100 | > 100 | > 100 | 4.9 | 23.9 | – | – | – | – | – |
| [N-]=[N+]=N[C@H]1C[C@H](n2cnc3c(=O)n4cc(-c5ccccc5)[nH]c4nc32)O[C@@H]1CO | – | – | > 10 | > 10 | 69.6 | 21.8 | > 100 | 8.4 | 94.1 | – | – | – | – | – |
| O=c1c2ncn([C@H]3CO[C@@H](CO)O3)c2nc2[nH]c(-c3ccc(F)cc3F)cn12 | – | – | > 10 | > 10 | > 100 | > 100 | > 100 | 14.7 | 51.8 | – | – | – | – | – |
| COc1ccc(-c2cn3c(=O)c4ncn([C@H]5CO[C@@H](CO)O5)c4nc3[nH]2)cc1 | – | – | > 10 | > 10 | > 100 | > 100 | > 100 | 3.45 | 23.9 | – | – | – | – | – |
| CCN(CC)c1ccc(-c2cn3c(=O)c4ncn([C@H]5CO[C@@H](CO)O5)c4nc3[nH]2)cc1 | – | – | > 10 | > 10 | > 100 | 80.8 | 63 | 0.25 | 1.25 | – | – | – | – | – |
| CN(C)c1ccc(-c2cn3c(=O)c4ncn([C@@H]5O[C@H](CO)[C@@H](O)[C@@]5(C)O)c4nc3[nH]2)cc1 | – | – | – | – | – | > 100 | > 100 | – | – | – | – | – | – | – |
| COc1ccccc1-c1cn2c(=O)c3ncn([C@H]4CO[C@@H](CO)O4)c3nc2[nH]1 | – | – | > 10 | > 10 | > 100 | > 100 | > 100 | 8.5 | 26.8 | – | – | – | – | – |
| C[C@@]1(O)[C@H](O)[C@@H](CO)O[C@H]1n1cnc2c(=O)n3cc(-c4ccsc4)[nH]c3nc21 | – | – | ≥ 10 | > 10 | > 100 | > 100 | > 100 | > 100 | > 100 | – | – | – | – | – |
| O=c1c2ncn([C@H]3CO[C@@H](CO)O3)c2nc2[nH]c(-c3ccc(Cl)cc3)cn12 | – | – | > 10 | > 10 | > 100 | > 100 | > 100 | > 100 | > 100 | – | – | – | – | – |
| O=c1c2ncn([C@H]3CO[C@@H](CO)O3)c2nc2[nH]c(-c3ccccc3)cn12 | – | – | > 10 | > 10 | > 100 | > 100 | > 100 | 7.1 | 43.5 | – | – | – | – | – |
| C[C@@]1(O)[C@H](O)[C@@H](CO)O[C@H]1n1cnc2c(=O)[nH]c(N)nc21 [2'-B-METHYL-GUANOSINE] | – | – | 2.3 | 7.8 | – | – | – | > 100 | > 100 | – | – | > 100 | > 100 | > 100 |
| Nc1nc2c(ncn2[C@H]2C=C[C@@H](CO)C2)c(=O)[nH]1 [CARBOVIR] | – | – | > 10 | > 10 | 7 | > 100 | > 100 | 0.043 | 0.29 | – | – | – | – | – |
